Measurements: ChEMBL document CHEMBL1124360, “Dihydropyrimidines: novel calcium antagonists with potent and long-lasting vasodilative and antihypertensive activity” (J Med Chem, 1989)

Experiments:
Canis familiaris [1] = assay: Effective dose that lowers vascular resistance by, 30% in dogs when administered intravenously; assay type: functional; conditions: Canis lupus familiaris, iv
Procedure, shortened: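 Mongrel dogs (7-15 kg, either sex) are anesthetized with thiopental 30 mg/kg iv or ip, then urethane 400 mg/kg plus α-chloralose 60 mg/kg iv, and ventilated. Left vertebral flow is measured by electromagnetic probe and femoral arterial pressure is recorded. Resistance is pressure divided by flow. Compounds in ethanol are given iv at 0.05 mL/kg in cumulative rising doses; the dose cutting resistance 30% is taken (N = 3).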

Canis familiaris [2] = assay: (§1) Time to peak response on lowering of vascular resistance, in dogs when administered intravenously; assay type: organism-based, Canis lupus familiaris; conditions: dog, in vivo, iv
Canis familiaris [3] = species: Canis familiaris; assay: Effective dose against atrioventricular conduction in dogs at which they prolong atrioventricular conduction time by 30%; assay type: functional; conditions: Canis lupus familiaris
Procedure, shortened: (§2)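 Anesthetized open-chest dogs; atrium paced with square-wave pulses of 1.5-2.5 V, 2 ms, at 2.5 Hz. AV conduction time is the interval between atrial and ventricular electrograms. Compounds are dissolved in 100% DMSO and injected iv into the femoral vein at 0.05 mL/kg. Reported as the dose prolonging AVCT by 30% (mean ± SE, N = 4-5) or the dose inducing AV block.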

Canis familiaris [4] = species: Canis familiaris; assay: Dose at which compound induce atrioventricular block in dogs; AV means atrioventricular; range is 1000-3000; assay type: functional, Canis lupus familiaris; procedure, shortened: as §2
[5] = target: T1, Voltage-gated L-type calcium channel (Rattus norvegicus, UniProt P22002+Q02485+P27732); assay: Inhibition of [3H]- Nitrendipine binding to L-type calcium channels of rat cerebral cortex; assay type: tissue-based
Procedure, shortened: (§3)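 Rat cerebral cortex is homogenized in ice-cold 50 mM Tris-HCl pH 7.7 and washed by repeated 40000g spins. Homogenate is incubated with 0.2 nM [³H]nitrendipine and drug for 1 h at 25 °C, then vacuum-filtered on glass-fiber filters and counted by liquid scintillation. Nonspecific binding is defined with 1 μM unlabeled nitrendipine.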

Canis familiaris [6] = assay: as §1; assay type: ADME, organism-based, Canis lupus familiaris; conditions: dog, in vivo, iv
Canis familiaris [7] = species: Canis familiaris; assay: Dose at which compound induce atrioventricular block in dogs; range is 100-3000; assay type: functional, Canis lupus familiaris; procedure, shortened: as §2
[8] = target: T1, Voltage-gated L-type calcium channel; assay: Inhibition of [3H]nitrendipine binding to L-type calcium channels of rat cerebral cortex; assay type: tissue-based; procedure, shortened: as §3
Canis familiaris [9] = species: Canis familiaris; assay: Dose at which compound induce atrioventricular block in dogs; range is 100-300; assay type: functional, Canis lupus familiaris; procedure, shortened: as §2

Row | SMILES | ED30 (Canis familiaris [1]) [µg/kg] | further results
1 | CCOC(=O)C1=C(C)N=C(C)N(C(=O)OCC)C1c1ccccc1Br (configuration not stated) | 5 | 
2 | CC1=C(C(=O)OC(C)C)C(c2ccccc2[N+](=O)[O-])N(C(=O)OCCN(Cc2ccccc2)Cc2ccc3ccccc3c2)C=N1 (configuration not stated) | > 100 | 
3 | CC1=C(C(=O)OC(C)C)C(c2ccccc2[N+](=O)[O-])N(C(=O)OCCN(Cc2ccccc2)Cc2ccc3ccccc3c2)C(C(C)C)=N1 (configuration not stated) | > 100 | 
4 | CC1=C(C(=O)OC(C)C)C(c2ccccc2[N+](=O)[O-])N(C(=O)OCCN(Cc2ccccc2)Cc2ccc3ccccc3c2)C(N(C)C)=N1 (configuration not stated) | > 100 | 
5 | CCOC(=O)C1=C(C)NC(=O)N(C(=O)OCCN(C)Cc2ccccc2)C1c1cccc(Cl)c1 (configuration not stated) | 43 | 
6 | CC1=NC(C)=C(C(=O)OCC2CC2)C(c2ccccc2[N+](=O)[O-])N1C(=O)OCCN(CCCc1ccccc1)Cc1ccccc1 (configuration not stated) | 4.3 | Tp (Canis familiaris [2]): 4.8 min; ED30 (Canis familiaris [3]): 0.843 mg/kg; AV block (Canis familiaris [4]): 1000 µg/kg
7 | CC1=NC(C)=C(C(=O)OCC2CC2)C(c2ccccc2[N+](=O)[O-])N1C(=O)OCCN(C/C=C/c1ccccc1)Cc1ccccc1 (configuration not stated) | 3.9 | Tp (Canis familiaris [2]): 5.6 min
8 | CCOC(=O)C1=C(C)N=C(C)N(C(=O)OCCN(C)Cc2ccccc2)C1c1ccccc1[N+](=O)[O-] (configuration not stated) | 0.75 | 
9 | CC1=NC(C)=C(C(=O)OC(C)C)C(c2ccccc2[N+](=O)[O-])N1C(=O)OCCN(Cc1ccccc1)Cc1ccc2ccccc2c1 (configuration not stated) | 1.8 | ED30 (Canis familiaris [3]): 0.762 mg/kg; AV block (Canis familiaris [4]): 1000 µg/kg; IC50 [5]: 7.08 nM; Tp (Canis familiaris [6]): 7.9 min
10 | CO/C(O)=C1/C(C)=NC(C)=C(C(=O)OCCN2CCN(C(c3ccccc3)c3ccccc3)CC2)C1c1cccc([N+](=O)[O-])c1 (configuration not stated) |  | IC50 [5]: 8.68 nM
11 | CC1=NC(C)=C(C(=O)OC(C)C)C(c2ccccc2[N+](=O)[O-])N1C(=O)OCCN(CCc1ccccc1)Cc1ccccc1 (configuration not stated) | 1.2 | Tp (Canis familiaris [2]): 2.7 min
12 | CCCCCCCOC(=O)C1=C(C)N=C(C)N(C(=O)OCC)C1c1ccccc1[N+](=O)[O-] (configuration not stated) | 23 | 
13 | CC1=NC(C)=C(C(=O)OC(C)C)C(c2ccccc2[N+](=O)[O-])N1C(=O)OCCN(Cc1ccccc1)Cc1ccccc1 (configuration not stated) | 2.8 | Tp (Canis familiaris [2]): 2.6 min
14 | CCC1N=C(C)/C(=C(/O)OC(C)C)C(c2ccccc2[N+](=O)[O-])N1C(=O)OCN(Cc1ccccc1)Cc1ccc(Cl)c(Cl)c1 (configuration not stated) | 19.5 | Tp (Canis familiaris [2]): 5.5 min
15 | CSC1=NC(C)=C(C(=O)OC(C)C)C(c2ccccc2[N+](=O)[O-])N1C(=O)OCCN(Cc1ccccc1)Cc1ccc2ccccc2c1 (configuration not stated) | > 100 | 
16 | CCOC(=O)C1=C(Cl)N=C(C)N(C(=O)OCCN(Cc2ccccc2)Cc2ccc3ccccc3c2)C1c1ccccc1[N+](=O)[O-] (configuration not stated) | 10 | Tp (Canis familiaris [2]): 5.2 min
17 | CCOC(=O)C1=C(COCCN(Cc2ccccc2)Cc2ccc(Cl)c(Cl)c2)N=C(C)N(C(=O)OC)C1c1ccccc1[N+](=O)[O-].Cl (configuration not stated) | > 100 | 
18 | CCCCCCCOC(=O)N1C(=O)NC(C)=C(C(=O)OCC2CC2)C1c1ccccc1[N+](=O)[O-] (configuration not stated) | 2.3 | Tp (Canis familiaris [2]): 1.9 min
19 | CC1=NC(C)=C(C(=O)OCC2CC2)C(c2ccccc2[N+](=O)[O-])N1C(=O)OCCN(C)Cc1ccccc1 (configuration not stated) | 0.5 | 
20 | CCCCCCCOC(=O)C1=C(C)N=C(C)N(C(=O)OCCCCCCC)C1c1ccccc1[N+](=O)[O-] (configuration not stated) | 180 | 
21 | CCC1N=C(C)/C(=C(/O)OC(C)C)C(c2ccccc2[N+](=O)[O-])N1C(=O)OCN(Cc1ccccc1)Cc1ccc2ccccc2c1 (configuration not stated) | 13.5 | Tp (Canis familiaris [2]): 7.2 min
22 | CCCCCCCOC(=O)C1=C(C)N=C(C)N(C(=O)OCCN(Cc2ccccc2)Cc2ccccc2)C1c1ccccc1[N+](=O)[O-] (configuration not stated) | > 30 | 

Row | SMILES | ED30 (Canis familiaris [1]) [µg/kg] | further results
23 | CCOC(=O)N1C(CC)=NC(C)=C(C(=O)OC(C)C)C1c1ccccc1[N+](=O)[O-] (configuration not stated) | 8 | 
24 | CC1=C(C(=O)OC(C)C)C(c2ccccc2[N+](=O)[O-])N(C(=O)OCCN(Cc2ccccc2)Cc2ccccc2)C(C(F)(F)F)=N1 (configuration not stated) | 6.8 | 
25 | CCOC(=O)C1=C(C)N=C(C)N(C(=O)OCC)C1c1ccccc1[N+](=O)[O-] (configuration not stated) | 3 | 
26 | CC1=NC(C)=C(C(=O)OC(C)C)C(c2ccccc2[N+](=O)[O-])N1C(=O)OCCN(Cc1ccccc1)c1ccccc1 (configuration not stated) | 0.74 | Tp (Canis familiaris [2]): 1.9 min
27 | CC1=NC(C)=C(C(=O)OC(C)C)C(c2ccccc2[N+](=O)[O-])N1C(=O)OCCN(Cc1ccccc1)Cc1ccc(Cl)c(Cl)c1 (configuration not stated) | 2.1 | ED30 (Canis familiaris [3]): 0.596 mg/kg; AV block (Canis familiaris [4]): 1000 µg/kg; IC50 [5]: 2.05 nM; Tp (Canis familiaris [6]): 10.8 min
28 | CCCCOC(=O)C1=C(C)N=C(C)N(C(=O)OCCN(Cc2ccccc2)Cc2ccccc2)C1c1ccccc1[N+](=O)[O-] (configuration not stated) | 6.8 | Tp (Canis familiaris [2]): 4.7 min
29 | CCC1=NC(C)=C(C(=O)OC(C)C)C(c2ccccc2[N+](=O)[O-])N1C(=O)OCCN(Cc1ccccc1)Cc1ccc2ccccc2c1 (configuration not stated) | 27 | 
30 | CCOC(=O)C1=C(C)NC(=O)N(C(=O)OCC(c2ccccc2)c2ccccc2)C1c1cccc([N+](=O)[O-])c1 (configuration not stated) | 10.6 | 
31 | CCOC(=O)N1C(C(F)(F)F)=NC(C)=C(C(=O)OC(C)C)C1c1ccccc1[N+](=O)[O-] (configuration not stated) | 8.3 | 
32 | CCCCCCCOC(=O)N1C(=O)NC(C)=C(C(=O)OCC2CC2)C1c1cccc([N+](=O)[O-])c1 (configuration not stated) | 3 | 
33 | CCOC(=O)C1=C(C)N=C(C)N(C(=O)OCC)C1c1ccccc1Cl (configuration not stated) | 5 | 
34 | CCOC(=O)C1=C(C)N=C(C)N(C(=O)OCC)C1c1cccc([N+](=O)[O-])c1 (configuration not stated) | 10 | 
35 | CCCCCCCOC(=O)N1C(C)=NC(C)=C(C(=O)OCC)C1c1ccccc1[N+](=O)[O-] (configuration not stated) | 3.2 | 
36 | CCCCCCCOC(=O)N1C(C)=NC(C)=C(C(=O)OCC2CC2)C1c1ccccc1[N+](=O)[O-] (configuration not stated) | 5.6 | 
37 | CCOC(=O)N1C(C)=NC(C)=C(C(=O)OCCN(C)Cc2ccccc2)C1c1ccccc1[N+](=O)[O-] (configuration not stated) | 13 | 
38 | CC1=C(C(=O)OCC2CC2)C(c2cccc([N+](=O)[O-])c2)N(C(=O)OCCN(C)Cc2ccccc2)C(=O)N1 (configuration not stated) | 13 | 
39 | CC1=C(C(=O)OC(C)C)C(c2ccccc2[N+](=O)[O-])N(C(=O)OCCN(Cc2ccccc2)Cc2ccc3ccccc3c2)C(=O)N1 (configuration not stated) | 10 | Tp (Canis familiaris [2]): 7.8 min
40 | COC(=O)C1=C(C)NC(C)=C(C(=O)OCCN(C)Cc2ccccc2)C1c1cccc([N+](=O)[O-])c1 (configuration not stated) [NICARDIPINE] | 3 | ED30 (Canis familiaris [3]): 0.175 mg/kg; AV block (Canis familiaris [7]): 100 µg/kg; IC50 [8]: 2.66 nM; Tp (Canis familiaris [6]): 1.2 min
41 | COC(=O)C1=C(C)NC(C)=C(C(=O)OC)C1c1ccccc1[N+](=O)[O-] [NIFEDIPINE] | 0.5 | Tp (Canis familiaris [6]): 0.7 min
42 | COC(=O)C1=C(C#N)NC(C)=C(C(=O)OC(C)C)C1c1cccc([N+](=O)[O-])c1 (configuration not stated) [NILVADIPINE] |  | ED30 (Canis familiaris [3]): 0.034 mg/kg; AV block (Canis familiaris [9]): 100 µg/kg; IC50 [8]: 1.04 nM
43 | CCOC(=O)C1=C(C)NC(C)=C(C(=O)OC)C1c1cccc([N+](=O)[O-])c1 (configuration not stated) [NITRENDIPINE] | 1.2 | Tp (Canis familiaris [2]): 1 min
